Measured values: ChEMBL document CHEMBL1944513, “Synthesis of novel 2-mercapto benzothiazole and 1,2,3-triazole based bis-heterocycles: their anti-inflammatory and anti-nociceptive activities” (Eur J Med Chem, 2012)
Activity calls are given as the source filed them. The calls are words filed in the database; no cut-off is given here.

Legend:
[1] = test system: Rattus norvegicus; assay: Antiinflammatory activity in Albino Wistar rat assessed as inhibition of carrageenan-induced paw edema at equimolar dosage of Ibuprofen 10 mg/kg, po administered 1 hr before carrageenan challenge measured after 3 hrs by plethysmometer; assay type: functional
Procedure, shortened: (§1)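 Rats fasted 14 h with water only. Compounds given orally at dose equimolar to ibuprofen (10 mg/kg p.o.) 1 h before subplantar injection of 0.1 ml freshly prepared 1% carrageenan in saline into right hind paw. Control received 0.1 ml 0.9% saline orally. Change in paw volume (ml) at 3 and 5 h; % inhibition; one-way ANOVA with Dunnett's test.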

[2] = test system: Rattus norvegicus; assay: Antiinflammatory activity in Albino Wistar rat assessed as inhibition of carrageenan-induced paw edema at equimolar dosage of Ibuprofen 10 mg/kg, po administered 1 hr before carrageenan challenge measured after 5 hrs by plethysmometer; assay type: functional; procedure, shortened: as §1
[3] = test system: Rattus norvegicus; assay: Ulcerogenicity in Albino Wistar rat assessed as gastric ulceration at equimolar dosage of Ibuprofen 30 mg/kg, po relative to control; assay type: toxicity, organism-based, Stomach; parameters: dose 30 mg/kg, route oral; settings: in vivo
Procedure, shortened: (§2)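 Oral dosing at three times the anti-inflammatory dose: ibuprofen 30 mg/kg or equimolar test compound. Three animals per group, sacrificed afterwards. Stomach wall sections stained with haematoxylin-eosin and examined at 10x and 40x for mucosal, submucosal and epithelial damage.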

[4] = test system: Mus musculus; assay: Ulcerogenicity in mouse assessed as gastric ulceration at equimolar dosage of Ibuprofen 30 mg/kg, po relative to control; assay type: toxicity, organism-based, Stomach; parameters: dose 30 mg/kg, route oral; settings: in vivo
[5] = Selectivity ratio of IC50 for human recombinant COX2 to IC50 for ram seminal vesicle COX1; assay type: tissue-based
Procedure, shortened: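 COX-1 and COX-2 purified chromatographically. Peroxidase read-out from TMPD oxidation during PGG2 to PGH2 reduction. Mix: 100 mM Tris-HCl pH 8.0, hematin, 3 mM EDTA, […], test compound; 1 min preincubation at 25 °C; started with arachidonic acid plus TMPD. Rate from absorbance rise at 603 nm over first 25 s. Ratio is IC50 COX-2/IC50 COX-1.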

[6] = test system: Mus musculus; assay: Analgesic activity in mouse assessed as inhibition of acetic acid-induced writhing at equimolar dosage of Ibuprofen 10 mg/kg, po administered 30 mins before to acetic acid challenge measured for 20 mins relative to control; assay type: functional, organism-based; parameters: dose 10 mg/kg; settings: at 10 mg/kg
Procedure, shortened: (§3)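 Writhing induced in mice by intraperitoneal 0.6% (v/v) acetic acid (80 mg/kg). Compounds given orally at dose equimolar to ibuprofen 10 mg/kg, 30 min before stimulus; ibuprofen 10 mg/kg orally as reference. Six animals per group.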

[7] = test system: Rattus norvegicus; assay: Antiinflammatory activity in Albino Wistar rat assessed as inhibition of carrageenan-induced paw edema at equimolar dosage of Ibuprofen 10 mg/kg, po administered 1 hr before carrageenan challenge by plethysmometer; assay type: functional, organism-based; parameters: dose 10 mg/kg; settings: TDE = time-dependent effect, at 10 mg/kg; procedure, shortened: as §1
[8] = test system: Mus musculus; assay: Analgesic activity in mouse assessed as inhibition of acetic acid-induced writhing at 10 mg/kg, po administered 30 mins before to acetic acid challenge measured for 20 mins relative to control; assay type: functional, organism-based; parameters: dose 10 mg/kg; procedure, shortened: as §3
[9] = test system: Mus musculus; assay: Ulcerogenicity in mouse assessed as gastric ulceration at 30 mg/kg, po relative to untreated control; assay type: toxicity, organism-based, Stomach; parameters: dose 30 mg/kg, route oral; settings: in vivo
[10] = test system: Rattus norvegicus; assay: Antiinflammatory activity in Albino Wistar rat assessed as inhibition of carrageenan-induced paw edema at 10 mg/kg, po administered 1 hr before carrageenan challenge measured after 5 hrs by plethysmometer; assay type: functional; procedure, shortened: as §1
[11] = test system: Rattus norvegicus; assay: Ulcerogenicity in Albino Wistar rat assessed as gastric ulceration at 30 mg/kg, po relative to untreated control; assay type: toxicity, organism-based, Stomach; parameters: dose 30 mg/kg, route oral; settings: in vivo; procedure, shortened: as §2
[12] = test system: Rattus norvegicus; assay: Antiinflammatory activity in Albino Wistar rat assessed as inhibition of carrageenan-induced paw edema at 10 mg/kg, po administered 1 hr before carrageenan challenge measured after 3 hrs by plethysmometer; assay type: functional; procedure, shortened: as §1

SMILES	inhibition in vivo [1]	inhibition in vivo [2]	further results
CC1(C)OCC(Cn2cc(CSc3nc4ccccc4s3)nn2)O1 (stereo unspecified)	53.3%	49%	–
Fc1ccc(-n2cc(CSc3nc4ccccc4s3)nn2)cc1	77.8%	81.1%	Activity [3]: Non-toxic; Activity [4]: Non-toxic; Ratio IC50 [5]: 0.441; inhibition [6]: Active; inhibition [7]: tde
O=[N+]([O-])c1cccc(-n2cc(CSc3nc4ccccc4s3)nn2)c1	11.7%	21.5%	Ratio IC50 [5]: 5.21
Cc1ccc(-c2cc(C(F)(F)F)nn2-c2ccc(S(N)(=O)=O)cc2)cc1	–	–	Ratio IC50 [5]: 0.0028
O[C@@H]1[C@H](O)[C@@H](O)OC(Cn2cc(CSc3nc4ccccc4s3)nn2)[C@@H]1O (stereo partly specified)	63.3%	60.4%	–
c1cncc(-n2cc(CSc3nc4ccccc4s3)nn2)c1	64%	56%	–
CC1(C)O[C@H]2OC(Cn3cc(CSc4nc5ccccc5s4)nn3)[C@@H]3OC(C)(C)O[C@@H]3[C@@H]2O1 (stereo partly specified)	59.7%	56.6%	Ratio IC50 [5]: 1.53
O=[N+]([O-])c1ccc(-n2cc(CSc3nc4ccccc4s3)nn2)cc1	75%	65.5%	Activity [3]: Non-toxic; Activity [4]: Non-toxic; inhibition [6]: Active; inhibition [7]: tde
Brc1ccc(-n2cc(CSc3nc4ccccc4s3)nn2)cc1	75%	59.2%	Activity [3]: Non-toxic; Activity [4]: Non-toxic; inhibition [6]: Active; inhibition [7]: tde
Clc1cccc(-n2cc(CSc3nc4ccccc4s3)nn2)c1	35%	39.6%	–
c1ccc(-n2cc(CSc3nc4ccccc4s3)nn2)cc1	46.7%	32.1%	–
OCC(O)Cn1cc(CSc2nc3ccccc3s2)nn1 (stereo unspecified)	56.7%	52.8%	–
CCOc1ccc(-n2cc(CSc3nc4ccccc4s3)nn2)cc1	38.3%	34%	–
Clc1ccc(-n2cc(CSc3nc4ccccc4s3)nn2)cc1	50%	43.4%	Ratio IC50 [5]: 14.9
Clc1ccccc1-n1cc(CSc2nc3ccccc3s2)nn1	83.3%	78.1%	Activity [3]: Non-toxic; Activity [4]: Non-toxic; inhibition [6]: Active; inhibition [7]: tde
CC(C)Cc1ccc(C(C)C(=O)O)cc1 (stereo unspecified) [IBUPROFEN]	–	–	inhibition [8]: Active; Activity [9]: Toxic; inhibition in vivo at 10 mg/kg [10]: 71.7%; Activity [11]: Toxic; inhibition in vivo at 10 mg/kg [12]: 69.5%
Cc1ccccc1-n1cc(CSc2nc3ccccc3s2)nn1	47.3%	43.4%	–
